Measured values reported in article PMC10824694 (Blood Advances, 2023).

Columns and labels:
DHL6 = test: cells; type: cell-based; conditions: Homo sapiens, 72 h
SK-OV-3 = test: cells; type: cell-based; conditions: Homo sapiens, SK-OV-3, 72 h
MOLT-4 = test: cells; type: cell-based; conditions: Homo sapiens, MOLT-4, 72 h
BxPC3 = test: cells; type: cell-based; conditions: Homo sapiens, BXPC-3, 72 h
OVCAR-8 = test: cells; type: cell-based; conditions: Homo sapiens, OVCAR-8, 72 h
NCI-H460 = test: cells; type: cell-based; conditions: Homo sapiens, NCI-H460, 72 h
UO-31 = test: cells; type: cell-based; conditions: Homo sapiens, UO-31, 72 h
Mutu = test: cells; type: cell-based; conditions: Homo sapiens, 72 h
SW-620 = test: cells; type: cell-based; conditions: Homo sapiens, SW-620, 72 h
SN12C = test: cells; type: cell-based; conditions: Homo sapiens, 72 h
T-47D = test: cells; type: cell-based; conditions: Homo sapiens, T47D, 72 h
SNB-19 = test: cells; type: cell-based; conditions: Homo sapiens, SNB-19, 72 h
UACC-257 = test: cells; type: cell-based; conditions: Homo sapiens, UACC-257, 72 h
HS 578T = test: cells; type: cell-based; conditions: Homo sapiens, 72 h
HOP-62 = test: cells; type: cell-based; conditions: Homo sapiens, HOP-62, 72 h
PC-3 = test: cells; type: cell-based; conditions: Homo sapiens, PC-3, 72 h
HCC-2998 = test: cells; type: cell-based; conditions: Homo sapiens, HCC 2998, 72 h
SF-295 = test: cells; type: cell-based; conditions: Homo sapiens, SF-295, 72 h
BT-549 = test: cells; type: cell-based; conditions: Homo sapiens, BT-549, 72 h
SF-268 = test: cells; type: cell-based; conditions: Homo sapiens, SF-268, 72 h
NCI-H226 = test: cells; type: cell-based; conditions: Homo sapiens, NCI-H226, 72 h
CAKI-1 = test: cells; type: cell-based; conditions: Homo sapiens, CAKI-1, 72 h
HOP-92 = test: cells; type: cell-based; conditions: Homo sapiens, HOP-92, 72 h
EKVX = test: cells; type: cell-based; conditions: Homo sapiens, 72 h
[1] = Mouse pharmacokinetics study; type: in vivo
Outline: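 Plasma concentration–time profiles were obtained after each route. Absolute oral bioavailability was calculated from the IV and oral data.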

CAMKIIγ [2] = target: T1, CAMKIIγ (Homo sapiens, UniProt Q13555); test: Cellular thermal shift assay; type: cell-based; conditions: H9 cells, 5 μM, 1 hour; vs DMSO
Target sequence in this assay (Q13555 whole entry): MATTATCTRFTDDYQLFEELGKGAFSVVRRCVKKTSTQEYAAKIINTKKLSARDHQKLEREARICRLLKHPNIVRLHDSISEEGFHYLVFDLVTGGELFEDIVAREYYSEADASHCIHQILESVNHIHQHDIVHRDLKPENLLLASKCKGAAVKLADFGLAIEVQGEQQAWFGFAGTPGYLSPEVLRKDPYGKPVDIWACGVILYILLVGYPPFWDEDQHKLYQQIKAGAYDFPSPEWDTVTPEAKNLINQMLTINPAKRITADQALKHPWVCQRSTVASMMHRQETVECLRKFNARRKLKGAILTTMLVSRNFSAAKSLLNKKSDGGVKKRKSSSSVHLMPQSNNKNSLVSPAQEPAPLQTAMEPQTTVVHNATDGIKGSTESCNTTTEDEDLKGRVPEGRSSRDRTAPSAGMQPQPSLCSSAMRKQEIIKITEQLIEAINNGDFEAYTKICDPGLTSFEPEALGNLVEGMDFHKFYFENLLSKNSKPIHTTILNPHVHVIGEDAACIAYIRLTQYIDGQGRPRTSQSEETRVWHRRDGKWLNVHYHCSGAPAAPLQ

MCF7 = test: cells; type: cell-based; conditions: Homo sapiens, MCF7, 72 h
CAMKIIγ [3] = target: T1, CAMKIIγ; test: nano-DSF assay with purified CAMKIIγ protein; type: binding; conditions: in words
Target sequence in this assay (Q13555 14-272 limits assumed): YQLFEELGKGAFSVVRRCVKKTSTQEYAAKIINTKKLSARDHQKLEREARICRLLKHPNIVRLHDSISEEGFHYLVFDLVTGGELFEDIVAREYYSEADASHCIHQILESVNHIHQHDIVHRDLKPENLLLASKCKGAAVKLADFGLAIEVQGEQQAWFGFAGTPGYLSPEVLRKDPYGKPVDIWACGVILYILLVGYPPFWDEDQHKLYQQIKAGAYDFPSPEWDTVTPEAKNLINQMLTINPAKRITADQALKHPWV

OVCAR-5 = test: cells; type: cell-based; conditions: Homo sapiens, OVCAR-5, 72 h
NCI-H23 = test: cells; type: cell-based; conditions: Homo sapiens, NCI-H23, 72 h
NCI-H522 = test: cells; type: cell-based; conditions: Homo sapiens, NCI-H522, 72 h
K-562 = test: cells; type: cell-based; conditions: Homo sapiens, K562, 72 h
M14 = test: cells; type: cell-based; conditions: Homo sapiens, M14, 72 h
KM12 = test: cells; type: cell-based; conditions: Homo sapiens, KM12, 72 h
Namalwa = test: cells; type: cell-based; conditions: Homo sapiens, 72 h
HL-60(TB) = test: cells; type: cell-based; conditions: Homo sapiens, HL-60, 72 h
SK-MEL-5 = test: cells; type: cell-based; conditions: Homo sapiens, SK-MEL-5, 72 h
SK-MEL-28 = test: cells; type: cell-based; conditions: Homo sapiens, SK-MEL-28, 72 h
NCI/ADR-RES = test: cells; type: cell-based; conditions: Homo sapiens, 72 h
SNB-75 = test: cells; type: cell-based; conditions: Homo sapiens, SNB-75, 72 h
OVCAR-4 = test: cells; type: cell-based; conditions: Homo sapiens, OVCAR-4, 72 h
RPMI-8226 = test: cells; type: cell-based; conditions: Homo sapiens, RPMI-8226, 72 h
DU-145 = test: cells; type: cell-based; conditions: Homo sapiens, DU-145, 72 h
HCT-15 = test: cells; type: cell-based; conditions: Homo sapiens, HCT-15, 72 h
NCI-H322M = test: cells; type: cell-based; conditions: Homo sapiens, 72 h
CaPan2 = test: cells; type: cell-based; conditions: Homo sapiens, Capan-2, 72 h
TK-10 = test: cells; type: cell-based; conditions: Homo sapiens, TK-10, 72 h
SF-539 = test: cells; type: cell-based; conditions: Homo sapiens, SF-539, 72 h
ACHN = test: cells; type: cell-based; conditions: Homo sapiens, 72 h
COLO 205 = test: cells; type: cell-based; conditions: Homo sapiens, COLO 205, 72 h
CCRF-CEM = test: cells; type: cell-based; conditions: Homo sapiens, 72 h
786-0 = test: cells; type: cell-based; conditions: Homo sapiens, 786-0, 72 h
A498 = test: cells; type: cell-based; conditions: Homo sapiens, A498, 72 h
MALME-3M = test: cells; type: cell-based; conditions: Homo sapiens, 72 h
371-kinase panel = test: Kinome screening, HotSpot assay platform; type: biochemical; conditions: 10 μM, panel of 371 kinases
Outline: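 The HotSpot platform was run against a 371-kinase panel with test compounds at 1 µM and 10 µM. A hit was a kinase whose activity was inhibited by ≥50%.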

MDA-MB-435 = test: cells; type: cell-based; conditions: Homo sapiens, MDA-MB-435, 72 h
H9 = test: cells; type: cell-based; conditions: Homo sapiens, H9, 72 h
Panc1 = test: cells; type: cell-based; conditions: Homo sapiens, PANC-1, 72 h
SK-MEL-2 = test: cells; type: cell-based; conditions: Homo sapiens, SK-MEL-2, 72 h
UACC-62 = test: cells; type: cell-based; conditions: Homo sapiens, UACC-62, 72 h
FG = test: cells; type: cell-based; conditions: Homo sapiens, 72 h
HCT-116 = test: cells; type: cell-based; conditions: Homo sapiens, HCT-116, 72 h
LOX IMVI = test: cells; type: cell-based; conditions: Homo sapiens, 72 h
OVCAR-3 = test: cells; type: cell-based; conditions: Homo sapiens, OVCAR-3, 72 h
MDA-MB-468 = test: cells; type: cell-based; conditions: Homo sapiens, MDA-MB-468, 72 h
Rael = test: cells; type: cell-based; conditions: Homo sapiens, 72 h
[4] = tested on: H9-derived xenografted tumors; test: H9 xenograft T-cell lymphoma model in NSG mice; type: in vivo, mouse; conditions: oral gavage daily 14 days, BBM 50 mg/kg, PA4 5-15 mg/kg per day
Outline: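 Female 8-week-old NSG mice received 5×10^6 H9 cells in PBS subcutaneously in the right flank. At a tumour volume of ~30 mm³ (day 16), mice were randomised into 5 groups (n = 5 each): PBS 100 μL, or test compound in PBS, given daily by oral gavage for 14 days. Body weight and tumours were measured 3 times weekly. Mice were euthanised on day 30.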

HT29 = test: cells; type: cell-based; conditions: Homo sapiens, HT-29, 72 h
JB6 = test: cells; type: cell-based; conditions: Homo sapiens, JB6, 72 h
A549/ATCC = test: cells; type: cell-based; conditions: Homo sapiens, A549, 72 h
MDA-MB-231/ATCC = test: cells; type: cell-based; conditions: Homo sapiens, MDA-MB-231, 72 h
U251 = test: cells; type: cell-based; conditions: Homo sapiens, U-251, 72 h
RXF 393 = test: cells; type: cell-based; conditions: Homo sapiens, RXF 393, 72 h
SR = test: cells; type: cell-based; conditions: Homo sapiens, 72 h

SMILES: COc1cc2c3cc1Oc1c(OC)c(OC)cc4c1[C@@H](Cc1ccc(O)c(c1)Oc1ccc(cc1)C[C@@H]3N(C)CC2)N(C)CC4 [BBM, berbamine]
- IC50 (DHL6): 15.9 µM
- IC50 (SK-OV-3): 13.4 µM
- IC50 (MOLT-4): 10.7 µM
- IC50 (BxPC3): 31.9 µM
- IC50 (OVCAR-8): 14.6 µM
- IC50 (NCI-H460): 20.5 µM
- IC50 (UO-31): 9.61 µM
- IC50 (Mutu): 4.64 µM
- IC50 (SW-620): 12.4 µM
- IC50 (SN12C): 41.8 µM
- IC50 (T-47D): 15.7 µM
- IC50 (SNB-19): 16.2 µM
- IC50 (UACC-257): 6.5 µM
- IC50 (HS 578T): 12.4 µM
- IC50 (HOP-62): 23.8 µM
- IC50 (PC-3): 7.94 µM
- IC50 (HCC-2998): 5.61 µM
- IC50 (SF-295): 13.3 µM
- IC50 (BT-549): 8.64 µM
- IC50 (SF-268): 13.8 µM
- IC50 (NCI-H226): 34.6 µM
- IC50 (CAKI-1): 14.2 µM
- IC50 (HOP-92): 12.7 µM
- IC50 (EKVX): 6.38 µM
- time detected in blood after oral administration ([1]; male Institute of Cancer Research mice): 5 min
- area under the curve ([1]; male Institute of Cancer Research mice, plasma): 8478 ± 1150
- bioavailability ([1]; male, ICR (Institute of Cancer Research), mouse, plasma, po): 44.8%
- CAMKIIγ degradation temperature (CETSA) (CAMKIIγ [2]): did not shift the degradation temperature
- IC50 (MCF7): 9.93 µM
- change of melting temperature of CAMKIIγ protein (CAMKIIγ [3]): did not significantly change the melting temperature
- IC50 (OVCAR-5): 9.88 µM
- IC50 (NCI-H23): 14.9 µM
- IC50 (NCI-H522): 21.3 µM
- IC50 (K-562): 5.11 µM
- IC50 (M14): 13.1 µM
- IC50 (KM12): 17.3 µM
- IC50 (Namalwa): 20.7 µM
- IC50 (HL-60(TB)): 5.98 µM
- IC50 (SK-MEL-5): 9.9 µM
- IC50 (SK-MEL-28): 15.4 µM
- IC50 (NCI/ADR-RES): 24.8 µM
- IC50 (SNB-75): 17.6 µM
- IC50 (OVCAR-4): 15.1 µM
- IC50 (RPMI-8226): 7.83 µM
- IC50 (DU-145): 27.7 µM
- IC50 (HCT-15): 11 µM
- IC50 (NCI-H322M): 20 µM
- IC50 (CaPan2): 59.1 µM
- IC50 (TK-10): 35.8 µM
- IC50 (SF-539): 5.25 µM
- IC50 (ACHN): 20.8 µM
- IC50 (COLO 205): 16 µM
- IC50 (CCRF-CEM): 11.4 µM
- IC50 (786-0): 8.48 µM
- IC50 (A498): 6.97 µM
- IC50 (MALME-3M): 9.82 µM
- number of kinases whose activity was reduced by >50% (371-kinase panel): none
- IC50 (MDA-MB-435): 13.5 µM
- IC50 (H9): 4.67 µM
- IC50 (Panc1): 24.8 µM
- IC50 (SK-MEL-2): 16 µM
- IC50 (UACC-62): 19.2 µM
- IC50 (FG): 32.6 µM
- IC50 (HCT-116): 10.2 µM
- IC50 (LOX IMVI): 23 µM
- IC50 (OVCAR-3): 12.3 µM
- IC50 (MDA-MB-468): 10.4 µM
- IC50 (Rael): 5.87 µM
- body weight [4]: did not reduce body weight
- IC50 (HT29): 6.56 µM
- IC50 (JB6): 2.12 µM
- IC50 (A549/ATCC): 18.7 µM
- IC50 (MDA-MB-231/ATCC): 14.2 µM
- IC50 (U251): 10.7 µM
- IC50 (RXF 393): 16.9 µM
- IC50 (SR): 5.14 µM
